According to BindingDB's records for doi:10.1021/jm00189a004 (1979):
pIC50: −log10 of the molar value.

Target: Indolethylamine N-methyltransferase (Oryctolagus cuniculus, UniProt O97972)
Assay: Inhibition of New Zealand white rabbit lung INMT using N-methyltryptamine as substrate after 60 to 90 mins by liquid scintillation counting in presence of S-methyl-[14C]adenosylmethionine
Outline: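 Enzyme from male rabbit lung: homogenate in 0.15 M KCl with 10^-4 M DTT and EDTA, 50 000 g supernatant, 40-60% ammonium sulfate fraction dialysed (some runs further Sephadex G-150 purified). Incubation in potassium phosphate pH 7.9 with N-methyltryptamine and S-[methyl-14C]adenosylmethionine, test compound in water or 5% DMSO, 37 °C. Stopped with borate pH 10; 14C-DMT extracted into isoamyl alcohol.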

Chain of Indolethylamine N-methyltransferase (O97972 whole entry): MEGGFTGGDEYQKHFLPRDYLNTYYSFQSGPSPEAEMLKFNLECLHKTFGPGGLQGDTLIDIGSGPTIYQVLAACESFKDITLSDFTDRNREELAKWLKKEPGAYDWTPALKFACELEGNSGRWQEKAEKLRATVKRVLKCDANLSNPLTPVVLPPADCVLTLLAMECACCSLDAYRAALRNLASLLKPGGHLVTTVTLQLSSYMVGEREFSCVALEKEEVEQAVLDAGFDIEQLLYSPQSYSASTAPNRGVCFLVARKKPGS

C1CN=C2CCCN2C1
pIC50: 4.41
